From ChEMBL document CHEMBL1152328, “Alstiphyllanines A-D, indole alkaloids from Alstonia macrophylla” (J Nat Prod, 2009) come the findings set out here.

One assay deals with Plasmodium falciparum. Description: Antiplasmodial activity against Plasmodium falciparum 3D7 infected human erythrocytes by Giemsa staining. The class given is functional, organism-based. Put shortly:
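Human malaria parasites were kept in culture, and the test samples were made up as DMSO stock solutions before assay.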

The next assay concerns HeLa. Description: Cytotoxicity against human HeLa cells. The assay is classed as cell-based.
The test system of another assay is Aorta. Description: Vasodilation activity in Wistar rat endothelium-intact thoracic aortic ring assessed as inhibition of phenylepinephrine-induced contraction at 30 uM. Also noted: scale not given: the % may be the effect or the level left. The class given is functional.

≈ marks a conversion by molar mass, not a printed value.

As usually defined, the IC50 is the midpoint of a concentration-inhibition curve.

Turning to `C/C=C1\C[N+]2([O-])[C@H]3C[C@@H]1[C@]1(C(=O)OC)[C@@H](OC(C)=O)[C@]4(C[C@@H]12)c1ccccc1N(C)[C@H]34` [ALSTIPHYLLANINE A], the half-inhibitory concentration (IC50) in the assay on Plasmodium falciparum is 6.85 µg/mL (≈ 16.1 µM); with HeLa it was over 25 µg/mL. Moreover, in the assay with Aorta, the Activity worked out at 70%.
Regarding `C/C=C1/CN2[C@@H]3C[C@@]45c6cc(OC)ccc6N(C)[C@]4(O3)[C@@H]2C[C@@H]1[C@@]5(COC(=O)c1cc(OC)c(OC)c(OC)c1)C(=O)OC` [ALSTIPHYLLANINE D], the IC50 in the assay on Plasmodium falciparum was 2.75 µg/mL (≈ 4.53 µM); in the assay on HeLa, over 25 µg/mL. The Activity in the assay on Aorta was 42%.
Regarding `C/C=C1/C[N+]2(C)[C@@H]3C[C@@]45c6cc(OC)ccc6N(C)[C@]4(O3)[C@@H]2C[C@@H]1[C@@]5(COC(=O)c1cc(OC)c(OC)c(OC)c1)C(=O)OC` (some centres not stated) [ALSTIPHYLLANINE C], the half-inhibitory concentration (IC50) with Plasmodium falciparum was 6.2 µg/mL; with HeLa, over 25 µg/mL. The Activity with Aorta amounted to 40%.
Turning to `C/C=C1/C[N+]2(C)[C@@H]3C[C@@]45c6cc(OC)ccc6N(C)[C@]4(O3)[C@@H]2C[C@@H]1[C@@]5(COC(=O)c1ccc(OC)c(OC)c1)C(=O)OC` (some centres not stated) [ALSTIPHYLLANINE B], the figures for the IC50 in the assay on Plasmodium falciparum and with HeLa were 0.34 µg/mL and over 25 µg/mL, respectively. Moreover, the Activity in the assay with Aorta was 35%.
